Source: PubChem (Broad Institute)
RAD52 anneal inh = blocks human RAD52 DNA annealing | recombinant RAD52 DNA annealing, FRET fluorescence | inhibition, % at 18.7 µM | 0.46% of 360,000 active | AID 651710;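 active means every replicate showing at least 50% inhibition; inconclusive means mean inhibition at least 50% but not in every replicate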
RAD54 inh = blocks human RAD54 Holliday junction branch migration. AID 602329. 0.14% of 360,000 active. FAM/BHQ fluorescence. inhibition, % at 10.4 µM;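 active means mean normalized replicate activity at least 40 and at least half of replicates scoring 40 or more; inconclusive means only one of the two criteria met; inactive means mean below 40 and under half of replicates reaching 40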;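 further: 0% = median of neutral control wells and 100% = median of positive control wells; inhibitors cause a drop in the FAM fluorescence signal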
Target sequence (Q92698 whole entry, looked up): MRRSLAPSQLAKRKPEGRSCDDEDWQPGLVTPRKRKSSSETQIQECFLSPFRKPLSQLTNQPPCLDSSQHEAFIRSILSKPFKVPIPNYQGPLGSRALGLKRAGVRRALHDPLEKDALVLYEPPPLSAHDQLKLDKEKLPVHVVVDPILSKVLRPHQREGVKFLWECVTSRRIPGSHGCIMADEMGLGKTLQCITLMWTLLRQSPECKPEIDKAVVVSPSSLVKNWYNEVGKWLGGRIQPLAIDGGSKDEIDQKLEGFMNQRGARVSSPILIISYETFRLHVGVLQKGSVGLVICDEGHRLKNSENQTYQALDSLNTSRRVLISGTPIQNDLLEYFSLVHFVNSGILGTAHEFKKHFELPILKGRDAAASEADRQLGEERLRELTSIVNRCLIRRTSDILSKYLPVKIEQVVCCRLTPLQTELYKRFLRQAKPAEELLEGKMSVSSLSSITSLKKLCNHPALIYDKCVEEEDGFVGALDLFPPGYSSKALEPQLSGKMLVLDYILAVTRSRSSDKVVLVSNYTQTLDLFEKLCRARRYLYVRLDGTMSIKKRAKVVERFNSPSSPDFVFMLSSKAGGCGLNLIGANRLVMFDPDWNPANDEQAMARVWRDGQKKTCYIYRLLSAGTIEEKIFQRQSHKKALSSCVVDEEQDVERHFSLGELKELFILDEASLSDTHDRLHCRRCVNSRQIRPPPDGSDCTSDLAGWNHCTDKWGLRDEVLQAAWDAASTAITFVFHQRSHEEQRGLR
E-sel inducer = induces E-selectin expression in human endothelial cells | P16581 | HUVEC E-selectin immunofluorescence imaging; normalized: neutral wells 0, TNF-alpha wells 100 | activation, % at 7.58 µM | 0.37% of 260,000 active | AID 686992;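 active means mean E-selectin-positive cell signal at least 10% of the positive control, reached in at least 60% of replicates, without over 20% cell loss; inconclusive means no rule given, readout overlaps actives, possibly toxicity-flagged; inactive means the rest, including those meeting only one limit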
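assay system = HUVEC, human umbilical vein endothelial cells | input = 3,000 HUVEC seeded per well | medium = EGM-2 growth medium on 0.1% gelatin-coated wells | dosing = one compound dose added by pin transfer | signal = immunofluorescence imaging | read-out basis = % PE-positive cells | control set = TNF-alpha, DMSO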
XiGFP reactiv = activators of X-chromosome reactivation in mouse fibroblasts; activation, % at 7.58 µM; 0.055% of 360,000 active; XiGFP mouse fibroblasts, % GFP-positive cells imaging, 3 d; cells co-treated with 5-aza-dC sensitizer; scaled so ellipticine positive control = 100%; AID 743238;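 active means mean normalized replicate activation at least 10% and every replicate at or above 10%; inconclusive means only one of the two criteria met; inactive means mean below 10% and not all replicates reach 10%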;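 further: 0% = median of on-plate neutral control wells and 100% = ellipticine 6 µM median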
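Material: SV40-immortalized XiGFP fibroblast cells, line 68-5-11 | Buffer or medium: DMEM containing 5-aza-dC | Dosing: One concentration, pinned | Times: 3 d treatment, 15 min room-temperature fixation | Controls: Ellipticine 6 µM positive control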
rRNA inh HTS = selective bacterial rRNA inhibition in E. coli | 1.6% of 350,000 active | GFP signal change (wild-type ribosome), % (concentration not given with the values) | AID 720706 | E. coli WT GFP vs humanized-ribosome RFP mutants, fluorescence, 24 h; hits give low values; DMSO median 0, no signal -100;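 active means significant combined selectivity score with lowered wild-type GFP, culture density cut under 30%, mutant RFP and density less affected; inactive means any of these conditions unmet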
PglD inh = blocks C. jejuni PglD acetyltransferase activity. purified PglD enzyme, DTNB colorimetric CoA detection. inhibition, % at 12.5 µM. 0.098% of 360,000 active. AID 602405; in the data active means inhibition above about 16%, passing the limit was not always enough; inconclusive means no clear call, values can overlap the other calls
Numbers without * were called inactive; ? = inconclusive; · = no result shown. Most compounds without a hit are left out; they make up all but 2% or so of the library.

SMILES	RAD52 anneal inh	RAD54 inh	E-sel inducer	XiGFP reactiv	rRNA inh HTS	PglD inh
Cc1cc2c(c(=O)o1)[C@@]1(C(=O)N(C)c3cccc(Br)c31)C1=C(CCCC1=O)O2	2	·	0	1	6	·
COC(=O)c1sccc1NC(=O)CC1C(=O)NCCN1C(=O)c1ccccc1 (stereo unspecified)	-24	0	0	0	16	-2
O=C(COc1ccccc1)NC(=S)N1CCc2ccccc21	-16	·	·	0	·	·
C[C@@H]1CN([C@@H](C)CO)C(=O)c2cc(NC(=O)c3ccncc3)ccc2O[C@@H](C)CCCCO[C@@H]1CN(C)Cc1ccncc1	-6	-5	0	0	-1	-3
O=C(NNC(=O)c1ccccc1O)c1ccc(Br)cc1	-11	-9	·	0	-24*	3
Cc1nn(-c2cc(C(F)(F)F)ccc2Cl)c2nc(C(Cl)(Cl)Cl)[nH]c(=O)c12	0	·	12	0	-15*	·
O=C(C[C@@H]1CC[C@@H]2[C@H](COC[C@H](O)CN2S(=O)(=O)c2ccccc2)O1)NCC1CCCCC1	2	-6	0	0	-3	1
C[C@H]1CN([C@@H](C)CO)C(=O)c2ccccc2-c2ccccc2CO[C@H]1CN(C)S(=O)(=O)c1cn(C)cn1	-1	1	0	0	-1	-3
CNC[C@@H]1Oc2ccc(N(C)C)cc2C(=O)N([C@@H](C)CO)C[C@@H]1C	4	-3	·	-1	2	-2
COCC(=O)Nc1ccc2c(c1)C(=O)N(C)C[C@@H](OC)[C@H](C)CN(CC1CC1)[C@H](C)CO2	-8	3	0	-1	2	-2
CNC[C@H]1Oc2c(NC(=O)Nc3ccc(OC)cc3)cccc2C(=O)N([C@H](C)CO)C[C@@H]1C	-10	-1	0	-1	3	4
CCOc1cc2c(cc1OCC)CN(C(=O)c1cccc(S(=O)(=O)N3CCCC3)c1)CC2	1	-17	·	0	-19*	3
c1ccc(OCCn2c(-c3ccco3)nc3ccccc32)cc1	-50	3	·	·	-46*	-1
C/C=C/c1ccc2c(c1)O[C@H](CN(C)C(=O)NC(C)C)[C@@H](C)CN([C@H](C)CO)S2(=O)=O	-3	-14	0	-1	0	-3
Oc1cccc(/C=N/Nc2cc(N3CCOCC3)nc(N3CCOCC3)n2)c1	·	-5	·	0	·	-1
CC(=O)Nc1ccc(NC(=O)C(C)OC(=O)CCCc2c[nH]c3ccccc23)cc1 (stereo unspecified)	-13	3	0	0	1	-3
Cc1nn2c(NCCN3CCOCC3)c3c(nc2c1-c1ccccc1)CCCC3	3	9	0	0	-34*	-1
COc1cccc(NC(=O)N2[C@@H]3CNC[C@H]2C3c2ccc(-c3cccnc3)cc2)c1 (stereo partly specified)	0	·	0	0	1	·
CC1Cc2ccccc2N1C(=O)COC(=O)c1cccc(Br)c1 (stereo unspecified)	-20	-5	·	0	-32*	-4
COc1ccc2nc(C)cc(N/N=C/c3cccc(OC)c3O)c2c1	49	108*	·	0	-33	-10
COc1ccc(NC(=O)c2c3c(nc4ccccc24)CCC3)cc1	·	-8	·	·	·	-2
CC1(C)CC(=O)C=C(c2ccc(COC(=O)Cc3ccccc3)cc2)C1=O	1	9	0	0	-22*	-2
COc1ccc2c(c1)CCc1c(C(=O)N(C)c3ccccc3)noc1-2	-24	6	0	1	-43*	-2
CN(C)C(=O)C[C@H]1CC[C@H]2[C@@H](COC[C@@H](O)CN2CC2CCCC2)O1	13	2	0	1	-2	4
COc1ccccc1/C=C/C=N/NC(=O)CCn1cnc2ccccc21	-3	3	0	0	-35*	1
SMILES	RAD52 anneal inh	RAD54 inh	E-sel inducer	XiGFP reactiv	rRNA inh HTS	PglD inh
COc1ccc(-c2nnc3n2CCCCC3)cc1OC	-10	3	35*	0	-1	2
O=C(Nc1cccnc1)c1ccc(CSc2ccccc2)cc1	-6	·	0	0	-3	·
COc1ccc(CCN(C)Cc2c(O)ccc3ccccc23)cc1OC	-16	-10	0	0	-14	-1
CC(=O)c1ccc(-c2ccc(C(=O)NCC(c3ccc(F)cc3)N3CCOCC3)o2)cc1 (stereo unspecified)	-47	7	-2	0	-14	2
O=C(c1ccncc1)N1C[C@@H]2N[C@H](C1)C2c1ccc(/C=C/c2ccccc2)cc1 (stereo partly specified)	4	·	0	0	-4	·
COC(=O)c1ccccc1OCCOCCOc1cccc2ccc(C)nc12	-12	8	2	0	-28*	-3
COc1ccc(NC(=O)Nc2ccc3c(c2)CC(=O)N([C@H](C)CO)C[C@H](C)[C@@H](CN(C)S(=O)(=O)c2ccc(F)cc2)O3)cc1	-26	-3	0	15*	-4	-2
O=C(Cc1ccccc1Cl)Nc1cccc(S(=O)(=O)N2CCOCC2)c1	1	·	-3	0	7	·
Cc1[nH]c(=O)[nH]c(=O)c1CCSSCCc1c(C)[nH]c(=O)[nH]c1=O	-3	·	0	0	3	·
Cc1ccc(S(=O)(=O)N(C)C[C@H]2OCCCC[C@@H](C)Oc3ccc(NC(=O)CCCN(C)C)cc3C(=O)N([C@@H](C)CO)C[C@@H]2C)cc1	50*	6	·	0	1	7
Fc1ccc(-n2cc(-c3ccccc3)[n+]3c2SCC3)cc1	-6	·	0	0	18	·
O=C(COC(=O)c1nc(Cl)ccc1Cl)Nc1ccccc1OC(F)F	-36	-4	4	0	-19*	2
Cc1[nH]nc(-c2ccc(O)cc2O)c1Oc1ccccc1	-15	5	·	·	-13*	0
COc1ccc(S(=O)(=O)N(C)C[C@@H]2Oc3c(NC(=O)c4cc(C)nn4C)cccc3C(=O)N([C@H](C)CO)C[C@H]2C)cc1	11	-8	-1	-1	1	4
COc1cccc(NC(=O)N2CC(=O)N3[C@H](CO)[C@@H](c4ccc(C#CC5CCCC5)cc4)[C@H]3C2)c1	-14	·	0	0	1	·
CCC(CC)C(=O)N(CCc1ccc(OC)cc1)Cc1nc2ccccc2c(=O)[nH]1	-19	-8	·	·	-51*	0
C[C@@H]1CCCCO[C@@H](CN(C)Cc2ccc3c(c2)OCO3)[C@H](C)CN([C@H](C)CO)C(=O)c2cc(N(C)C)ccc2O1	18	-1	·	0	0	1
CN(C)/C=N/c1nc2ccc3c(c2s1)CCCC3	-15	14	·	·	-26*	2
CNC(=O)COC(=O)c1cc(-c2ccccc2)nn1-c1ccccc1	16	-6	0	0	-27*	2
CC(C)NC(=O)N(C)C[C@@H]1OCCCC[C@H](C)Oc2ccc(NC(=O)CCC(F)(F)F)cc2C(=O)N([C@H](C)CO)C[C@H]1C	·	·	0	0	1	·
COc1ccccc1S(=O)(=O)N[C@H]1CC[C@H](CC(=O)N2CCN(C)CC2)O[C@@H]1CO	2	-3	0	-1	3	2
